Laboratory results: ChEMBL document CHEMBL3352511, “Pyrrole-3-carboxamides as potent and selective JAK2 inhibitors” (Bioorg Med Chem, 2014)
pIC50: −log10 of the molar value. Activity calls are given as the source filed them. The calls are words filed in the database; no cut-off is given here.

Assays:
[1] = system: Mus musculus; test: Toxicity in human SET2 cells xenografted SCID mouse assessed as reversible body weight loss at 30 mg/kg, po bid for 10 consecutive days measured after 10 days; settings: in vivo, 240 h
[2] = Clearance in Balb nu/nu mouse at 10 mg/kg, iv; format: ADME, organism-based; design: dose 10 mg/kg, route intravenous; settings: in vivo
How it was run: (§1)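 Overnight-fasted male Nu/Nu mice, single intravenous dose in 10% Tween 80 in 5% dextrose, three mice. Saphenous vein blood taken at predose, 0.083, 0.5, 1, 6 and 24 h. Plasma obtained by centrifugation at 10,000g, 3 min, 4 °C, stored at -80 °C, then analysed by LC/MS/MS.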

[3] = system: Mus musculus; test: Toxicity in human SET2 cells xenografted SCID mouse assessed as reversible body weight loss at 50 mg/kg, po bid administered as 5 days on 5 days off for 3 cycles; format: organism-based; design: dose 50 mg/kg, route oral; settings: in vivo, 120 h
How it was run: (§2)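 SET-2 xenografts (10^7 cells s.c.) in irradiated female SCID mice, seven per study, dosed orally from 100-200 mm³ tumours, with 0.5% methocel vehicle controls. Body weight loss recorded at end of treatment.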

[4] = molecular target: JAK3/JAK1 (Homo sapiens) (UniProt P52333+P23458); test: Inhibition of JAK1/3-induced STAT5 phosphorylation in IL-2-activated human DERL7 cells at 10 uM after 2 hrs by SDS-PAGE analysis; format: cell-based
How it was run: (§3)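 DERL-7 cells were kept in RPMI 1640 with 10% FBS and 20 ng/ml human IL-2, then starved 18 h. Compound was applied for 2 h, followed by IL-2 stimulation (20 ng/ml, 15 min, 37 °C). Cold-PBS-washed cells were lysed in RIPA. Lysates were resolved by SDS-PAGE and western blotted for P-STAT5 and total STAT5, with ECL detection.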

[5] = molecular target: Dual specificity tyrosine-phosphorylation-regulated kinase 1B (Homo sapiens) (UniProt Q9Y463); test: Inhibition of human DYRK1B at 0.1 uM
How it was run: (§4)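 KINOMEscan active-site-directed competition binding panel of 442 human kinases, compound tested at 0.1 µM. Primary screen results expressed as % Ctrl, where lower values mean stronger binding.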

[6] = AUC(infinity) in Balb nu/nu mouse at 10 mg/kg, po; format: ADME, organism-based; design: time infinity, dose 10 mg/kg, route oral; settings: plasma
How it was run: (§5)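 Overnight-fasted male Nu/Nu mice, single oral dose in 0.5% methocel, three mice. Saphenous vein blood taken at predose, 0.083, 0.5, 1, 6 and 24 h. Plasma obtained by centrifugation at 10,000g, 3 min, 4 °C, stored at -80 °C, then analysed by LC/MS/MS.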

[7] = Antitumor activity against human SET2 cells xenografted in SCID mouse assessed as tumor growth inhibition at 30 mg/kg, po bid for 10 consecutive days; format: functional; settings: SET-2, read-out: TGI
How it was run: (§6)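 Female SCID mice, 5–6 weeks old, given 200 Rads whole-body gamma irradiation, then inoculated s.c. with 10^7 SET-2 cells. Dosing by mouth started at 100-200 mm³ tumours; controls received vehicle (0.5% methocel). Seven animals per study.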

[8] = molecular target: Tyrosine-protein kinase JAK2 (Homo sapiens, UniProt O60674, V617F)
[9] = Cmax in Balb nu/nu mouse at 10 mg/kg, po; format: ADME, organism-based; design: dose 10 mg/kg, route oral; settings: in vivo
How it was run: as §5

[10] = system: Mus musculus; test: Toxicity in human SET2 cells xenografted SCID mouse assessed as reversible body weight loss at 15 mg/kg, po bid for 10 consecutive days; format: organism-based; design: dose 15 mg/kg, route oral; settings: in vivo
How it was run: as §2

[11] = molecular target: Dual specificity protein kinase CLK1 (Homo sapiens) (UniProt P49759); test: Inhibition of human CLK1 at 0.1 uM
How it was run: as §4

[12] = Volume of distribution at steady state in Balb nu/nu mouse at 10 mg/kg, iv; format: ADME, organism-based; design: dose 10 mg/kg, route intravenous; settings: in vivo, read-out: Vdss
How it was run: as §1

[13] = system: SET-2; test: Inhibition of STAT3 phosphorylation in human SET2 cells xenografted in SCID mouse assessed as tumor growth inhibition at 50 mg/kg, po as single dose measured up to 12 hrs post treatment; format: functional, organism-based; design: dose 50 mg/kg
How it was run: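 SET-2 s.c. xenografts in irradiated female SCID mice were given one oral dose. Tumours were collected at several post-treatment times, 3 animals per time. Tumour lysates were western blotted for P-STAT5 and P-STAT3, with GAPDH as loading control.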

[14] = system: DERL7; test: Effect on total STAT5 level in IL-2-activated human DERL7 cells at 0.08 to 10 uM after 2 hrs by SDS-PAGE analysis; format: functional, cell-based
How it was run: as §3

[15] = molecular target: T1, Serine/threonine-protein kinase TAO1 (Homo sapiens) (UniProt Q7L7X3); test: Inhibition of human TAOK1 at 0.1 uM
T1 sequence (whole entry): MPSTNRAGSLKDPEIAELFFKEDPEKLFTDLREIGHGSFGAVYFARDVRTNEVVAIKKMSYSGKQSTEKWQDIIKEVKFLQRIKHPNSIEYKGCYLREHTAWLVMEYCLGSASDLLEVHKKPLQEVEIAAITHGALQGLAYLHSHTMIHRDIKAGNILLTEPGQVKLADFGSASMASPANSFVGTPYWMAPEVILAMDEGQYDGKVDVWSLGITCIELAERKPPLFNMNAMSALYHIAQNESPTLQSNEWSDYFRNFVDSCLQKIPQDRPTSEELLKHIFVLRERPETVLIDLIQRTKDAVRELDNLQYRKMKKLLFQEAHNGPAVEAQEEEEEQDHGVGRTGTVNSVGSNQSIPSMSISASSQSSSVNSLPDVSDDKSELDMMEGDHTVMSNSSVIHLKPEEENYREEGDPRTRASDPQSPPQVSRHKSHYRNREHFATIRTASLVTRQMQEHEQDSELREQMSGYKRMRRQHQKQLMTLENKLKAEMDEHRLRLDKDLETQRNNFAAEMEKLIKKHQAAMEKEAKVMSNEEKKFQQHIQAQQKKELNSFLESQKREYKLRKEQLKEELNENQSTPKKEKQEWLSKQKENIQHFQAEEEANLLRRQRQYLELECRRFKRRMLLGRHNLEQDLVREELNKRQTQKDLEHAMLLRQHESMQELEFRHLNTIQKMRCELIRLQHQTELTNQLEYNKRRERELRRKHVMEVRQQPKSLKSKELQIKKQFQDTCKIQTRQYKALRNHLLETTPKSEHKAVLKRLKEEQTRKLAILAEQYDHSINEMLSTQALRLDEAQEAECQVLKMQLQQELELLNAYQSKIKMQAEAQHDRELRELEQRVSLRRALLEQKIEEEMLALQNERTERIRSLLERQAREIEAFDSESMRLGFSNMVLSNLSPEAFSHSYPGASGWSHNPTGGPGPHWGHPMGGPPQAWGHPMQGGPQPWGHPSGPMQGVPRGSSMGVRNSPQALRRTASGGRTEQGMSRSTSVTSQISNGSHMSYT
How it was run: as §4

[16] = Oral bioavailability in Balb nu/nu mouse at 10 mg/kg; format: ADME, organism-based; settings: in vivo
How it was run: as §5

[17] = molecular target: Dual specificity protein kinase CLK4 (Homo sapiens) (UniProt Q9HAZ1); test: Inhibition of human CLK4 at 0.1 uM
How it was run: as §4

[18] = Antitumor activity against human SET2 cells xenografted in SCID mouse assessed as tumor growth inhibition at 50 mg/kg, po bid administered as 5 days on 5 days off for 3 cycles; format: functional; settings: SET-2, 120 h, read-out: TGI
How it was run: as §6

Chain of Dual specificity protein kinase CLK4 (Homo sapiens) (Q9HAZ1 whole entry, looked up): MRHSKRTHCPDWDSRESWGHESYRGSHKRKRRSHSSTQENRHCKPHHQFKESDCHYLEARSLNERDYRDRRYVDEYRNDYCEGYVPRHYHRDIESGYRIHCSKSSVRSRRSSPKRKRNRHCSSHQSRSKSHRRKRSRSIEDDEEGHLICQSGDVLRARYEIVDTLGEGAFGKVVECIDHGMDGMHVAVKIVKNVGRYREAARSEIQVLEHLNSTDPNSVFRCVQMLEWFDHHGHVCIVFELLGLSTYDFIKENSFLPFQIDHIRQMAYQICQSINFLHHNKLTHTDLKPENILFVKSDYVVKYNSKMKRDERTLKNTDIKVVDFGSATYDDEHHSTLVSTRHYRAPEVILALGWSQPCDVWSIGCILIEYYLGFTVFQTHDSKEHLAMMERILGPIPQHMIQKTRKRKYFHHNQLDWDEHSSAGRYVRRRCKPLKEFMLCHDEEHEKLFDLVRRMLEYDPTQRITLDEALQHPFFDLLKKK
Chain of Dual specificity protein kinase CLK1 (Homo sapiens) (P49759 whole entry, looked up): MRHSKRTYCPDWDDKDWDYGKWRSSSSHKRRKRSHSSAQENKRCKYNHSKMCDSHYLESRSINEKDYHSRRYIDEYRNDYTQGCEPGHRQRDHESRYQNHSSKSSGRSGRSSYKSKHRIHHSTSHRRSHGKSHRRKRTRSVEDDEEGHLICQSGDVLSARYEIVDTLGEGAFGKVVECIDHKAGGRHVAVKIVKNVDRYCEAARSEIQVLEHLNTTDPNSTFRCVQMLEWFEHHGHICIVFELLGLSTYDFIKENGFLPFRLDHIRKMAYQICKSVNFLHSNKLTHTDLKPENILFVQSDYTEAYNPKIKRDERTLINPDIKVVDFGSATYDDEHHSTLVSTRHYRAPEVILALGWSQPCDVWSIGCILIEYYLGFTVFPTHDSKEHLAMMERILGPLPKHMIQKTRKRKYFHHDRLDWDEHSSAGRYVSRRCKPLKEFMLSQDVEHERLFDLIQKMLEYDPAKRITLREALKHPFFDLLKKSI
Chain of Tyrosine-protein kinase JAK2 (O60674 whole entry V617F): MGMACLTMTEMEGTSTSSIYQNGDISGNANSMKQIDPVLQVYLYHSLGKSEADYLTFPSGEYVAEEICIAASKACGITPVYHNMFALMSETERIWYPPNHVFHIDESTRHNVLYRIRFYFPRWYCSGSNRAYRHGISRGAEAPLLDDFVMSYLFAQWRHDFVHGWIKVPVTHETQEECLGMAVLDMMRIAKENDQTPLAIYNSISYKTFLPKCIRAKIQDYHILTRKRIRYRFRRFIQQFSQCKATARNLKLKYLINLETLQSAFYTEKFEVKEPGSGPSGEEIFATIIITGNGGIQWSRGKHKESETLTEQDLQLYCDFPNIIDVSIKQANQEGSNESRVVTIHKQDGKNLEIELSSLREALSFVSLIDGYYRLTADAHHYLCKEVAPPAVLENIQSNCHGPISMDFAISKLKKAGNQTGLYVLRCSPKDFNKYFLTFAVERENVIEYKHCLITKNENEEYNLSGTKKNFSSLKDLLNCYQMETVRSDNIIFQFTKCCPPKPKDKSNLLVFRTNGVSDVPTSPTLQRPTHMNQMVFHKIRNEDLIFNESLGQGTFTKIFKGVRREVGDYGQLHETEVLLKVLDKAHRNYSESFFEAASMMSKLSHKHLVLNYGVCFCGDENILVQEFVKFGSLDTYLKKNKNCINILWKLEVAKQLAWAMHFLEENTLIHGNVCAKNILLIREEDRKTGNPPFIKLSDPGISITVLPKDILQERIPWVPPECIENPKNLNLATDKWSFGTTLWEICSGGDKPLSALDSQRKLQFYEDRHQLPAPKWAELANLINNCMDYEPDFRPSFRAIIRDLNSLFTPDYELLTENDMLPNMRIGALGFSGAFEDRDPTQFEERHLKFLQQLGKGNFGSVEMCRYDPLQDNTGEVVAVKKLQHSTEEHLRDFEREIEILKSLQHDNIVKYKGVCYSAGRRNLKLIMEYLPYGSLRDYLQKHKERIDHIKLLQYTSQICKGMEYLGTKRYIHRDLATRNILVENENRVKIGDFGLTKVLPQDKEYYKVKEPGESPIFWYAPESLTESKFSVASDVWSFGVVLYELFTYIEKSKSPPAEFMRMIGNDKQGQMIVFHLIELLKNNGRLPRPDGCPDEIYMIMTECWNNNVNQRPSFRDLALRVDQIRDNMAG
Chain of Dual specificity tyrosine-phosphorylation-regulated kinase 1B (Homo sapiens) (Q9Y463 whole entry, looked up): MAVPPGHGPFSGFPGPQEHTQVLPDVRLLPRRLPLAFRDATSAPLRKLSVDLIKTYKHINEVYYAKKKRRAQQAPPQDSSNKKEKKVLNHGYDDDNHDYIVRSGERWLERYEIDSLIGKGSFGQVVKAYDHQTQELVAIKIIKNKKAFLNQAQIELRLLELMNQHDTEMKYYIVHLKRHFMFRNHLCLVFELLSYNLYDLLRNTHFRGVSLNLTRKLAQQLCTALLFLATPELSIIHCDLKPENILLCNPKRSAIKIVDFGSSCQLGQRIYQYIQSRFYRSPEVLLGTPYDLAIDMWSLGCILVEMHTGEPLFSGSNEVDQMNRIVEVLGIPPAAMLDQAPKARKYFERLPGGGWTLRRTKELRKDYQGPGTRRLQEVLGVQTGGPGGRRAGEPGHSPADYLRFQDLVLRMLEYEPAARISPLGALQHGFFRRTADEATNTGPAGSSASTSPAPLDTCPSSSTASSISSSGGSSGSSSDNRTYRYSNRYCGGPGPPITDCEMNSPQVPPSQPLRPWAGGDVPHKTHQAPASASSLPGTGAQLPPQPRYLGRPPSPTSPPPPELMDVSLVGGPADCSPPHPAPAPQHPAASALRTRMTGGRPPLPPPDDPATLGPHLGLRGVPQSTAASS

NC(=O)c1cc(-c2ccnc(N)n2)[nH]c1-c1cc(C(F)(F)F)ccc1Cl
Activity [1]: 6% | clearance [2]: 16.2 mL/min/kg | Activity [3]: 15% | inhibition [4]: Active | inhibition [5]: 1% | AUC(0-inf) [6]: 9.5 µM·h | inhibition in vivo at 30 mg/kg [7]: 71% | pIC50 [8]: 6.32 | Cmax [9]: 4.2 µM | Activity [10]: 2% | inhibition [11]: 1% | Vd [12]: 0.9 L/kg | inhibition [13]: Active | Activity [14]: inactive | inhibition [15]: 1% | bioavailability [16]: 31% | inhibition [17]: 1% | inhibition in vivo at 50 mg/kg [18]: 95%
